Consider 21 molecules from ChEMBL document CHEMBL4354846, “1,3-Dipolar Cycloaddition, HPLC Enantioseparation, and Docking Studies of Saccharin/Isoxazole and Saccharin/Isoxazoline Derivatives as Selective Carbonic Anhydrase IX and XII Inhibitors” (J Med Chem, 2020).

Activity calls are given as the source filed them. The rule behind the calls is not given here.

Series [1] has as its target Carbonic anhydrase 1 (Homo sapiens, UniProt P00915). The series can be described thus: Inhibition of recombinant human carbonic anhydrase 1 incubated for 15 mins prior to testing measured for 10 to 100 secs by phenol red-based stopped-flow CO2 hydration assay.
Series [2] concerns the target Carbonic anhydrase 2 (Homo sapiens, UniProt P00918). The series can be described thus: Inhibition of recombinant human carbonic anhydrase 2 incubated for 15 mins prior to testing measured for 10 to 100 secs by phenol red-based stopped-flow CO2 hydration assay.
The target of series [3] is Carbonic anhydrase 9 (Homo sapiens, UniProt Q16790). The series can be described thus: Inhibition of recombinant human carbonic anhydrase 9 incubated for 15 mins prior to testing measured for 10 to 100 secs by phenol red-based stopped-flow CO2 hydration assay.
Series [4] in a line: Cytotoxicity against HGF cells assessed as reduction in LDH release at 0.05 to 200 uM measured after 24 hrs by CytoTox 96 nonradioactive cytotoxicity assay. The following applies: human. It is filed as cell-based. A digest of the protocol: (§1)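 Primary human gingival fibroblasts from healthy donors, in DMEM with 10% FBS at 37 °C, 5% CO2. Treated 24 h after seeding with 0.05–200 μM compound (DMSO final 0.2%). Supernatants collected at 24, 48 and 72 h and spun 450 g for 4 min. LDH measured by a 30-min coupled tetrazolium reaction read at 490 nm, with 690 nm as background. Given as % of lysed-cell positive control.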
Background: LDH leaks from cells whose membrane has failed.

A short description of series [5]: Cytotoxicity against HGF cells assessed as reduction in LDH release at 0.05 to 200 uM measured after 48 to 72 hrs by CytoTox 96 nonradioactive cytotoxicity assay. It is filed as cell-based. The following applies: human. A digest of the protocol: as §1
The nature of series [6]: Cytotoxicity against HGF cells assessed as reduction in cell viability at 0.05 to 50 uM measured after 24 to 48 hrs by MTT assay. It is filed as cell-based. To be noted: human, 50 to 200 µM; in the assay text read “50 to 200 uM” for “0.05 to 50 uM”. A digest of the protocol:
(§2)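 Gingival fibroblasts seeded and treated as for LDH: 0.05–200 μM compound, DMSO final 0.2%, read at 24, 48 and 72 h. MTT 0.5 mg/mL for 5 h at 37 °C, formazan dissolved in DMSO, read at 570 nm. Viability normalized to 0.2% DMSO control. One-way ANOVA with Tukey tests.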
A general note: Formazan colour is commonly taken as a measure of viable cells.

Series [7] is described as follows: Cytotoxicity against HGF cells assessed as reduction in cell viability at 100 to 200 uM measured after 72 hrs by MTT assay. To be noted: human. It is filed as cell-based. A digest of the protocol: as §2
Series [8] is described as follows: Cytotoxicity against HGF cells assessed as reduction in cell viability at 0.05 to 5 uM measured after 72 hrs by MTT assay. It is filed as cell-based. The following applies: human. A digest of the protocol:
as §2

The nature of series [9]: Cytotoxicity against HGF cells assessed as cell viability at 100 to 200 uM measured after 24 to 48 hrs by MTT assay relative to control. The following applies: human, read-out: Activity. It is filed as cell-based. A digest of the protocol: as §2
Series [10] deals with MCF7. The series can be described thus: Chemosensitization activity in human MCF7 cells assessed as reduction in cell viability at 100 to 200 uM measured after 72 hrs in presence of doxorubicin under hypoxic condition by MTT assay. It is filed as functional, cell-based. A digest of the protocol:
(§3)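 MCF7 in DMEM high glucose with 10% FBS, 37 °C, 5% CO2. Seeded 10000/well for 24 h, then CoCl2 100 μM for 48 h (hypoxia). Treated 72 h with compound 0.05–200 μM plus doxorubicin 2.5 μM, DMSO final 0.2%. MTT 0.5 mg/mL for 5 h at 37 °C, formazan dissolved in DMSO, read at 570 nm. Normalized to DMSO+CoCl2+doxorubicin control. Three experiments; one-way ANOVA with Tukey.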

Series [11] deals with MCF7. The series can be described thus: Chemosensitization activity in human MCF7 cells assessed as induction of morphological changes by measuring rounded cells at 100 to 200 uM measured after 72 hrs in presence of doxorubicin under hypoxic condition by phase contrast light microscopic analysis. It is filed as functional, cell-based. A digest of the protocol: (§4)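 MCF7 seeded 10000/well, grown 24 h, then medium with CoCl2 100 μM for 48 h to induce hypoxia. Cells then given compound (0.05–200 μM, DMSO final 0.2%) with doxorubicin 2.5 μM for 72 h. Imaged by phase contrast light microscopy (×20) for cell shape and detachment, before the MTT step.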

Series [12] deals with MCF7. The series can be described thus: Chemosensitization activity in human MCF7 cells assessed as induction of morphological changes by measuring cell detachment at 100 to 200 uM measured after 72 hrs in presence of doxorubicin under hypoxic condition by phase contrast light microscopic analysis. It is filed as functional, cell-based. A digest of the protocol: as §4
Series [13] has as its target Carbonic anhydrase 12 (Homo sapiens, UniProt O43570). The series can be described thus: Inhibition of recombinant human carbonic anhydrase 12 incubated for 15 mins prior to testing measured for 10 to 100 secs by phenol red-based stopped-flow CO2 hydration assay.
Series [14] in a line: Cytotoxicity against HGF cells assessed as reduction in LDH release at 0.05 to 200 uM measured up to 72 hrs by CytoTox 96 nonradioactive cytotoxicity assay. It is filed as cell-based. The following applies: human. A digest of the protocol:
as §1

Series [15] can be described thus: Cytotoxicity against HGF cells assessed as reduction in cell viability at 0.05 to 200 uM measured up to 72 hrs by MTT assay. It is filed as cell-based. To be noted: human. A digest of the protocol:
as §2

Series [16] has as its system MCF7. The series can be described thus: Chemosensitization activity in human MCF7 cells assessed as reduction in cell viability at 0.05 to 200 uM measured after 72 hrs in presence of doxorubicin under hypoxic condition by MTT assay. It is filed as functional, cell-based. A digest of the protocol:
as §3

Series [17] has as its system MCF7. The series can be described thus: Cytotoxicity against human MCF7 cells assessed as reduction in cell viability measured after 72 hrs under hypoxic condition by MTT assay. To be noted: MCF7, 72 h. It is filed as functional, cell-based. A digest of the protocol:
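MCF7 given CoCl2 100 μM for 48 h to induce hypoxia, then doxorubicin alone at 0.05–200 μM for 72 h. Viability read by MTT: 0.5 mg/mL for 5 h at 37 °C, formazan dissolved in DMSO, absorbance at 570 nm, cell-free wells as background.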

Sequence of Carbonic anhydrase 12 (O43570 whole entry): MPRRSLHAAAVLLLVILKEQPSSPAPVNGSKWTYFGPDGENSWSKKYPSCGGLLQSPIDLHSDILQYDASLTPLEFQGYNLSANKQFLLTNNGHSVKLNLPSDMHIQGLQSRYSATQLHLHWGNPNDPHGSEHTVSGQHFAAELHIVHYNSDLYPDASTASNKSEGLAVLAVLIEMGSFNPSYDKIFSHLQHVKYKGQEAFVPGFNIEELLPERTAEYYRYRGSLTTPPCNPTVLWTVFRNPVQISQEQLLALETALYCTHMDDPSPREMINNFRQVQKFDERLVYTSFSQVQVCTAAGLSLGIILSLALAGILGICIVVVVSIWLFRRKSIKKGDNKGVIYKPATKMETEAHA
Sequence of Carbonic anhydrase 1 (P00915 whole entry): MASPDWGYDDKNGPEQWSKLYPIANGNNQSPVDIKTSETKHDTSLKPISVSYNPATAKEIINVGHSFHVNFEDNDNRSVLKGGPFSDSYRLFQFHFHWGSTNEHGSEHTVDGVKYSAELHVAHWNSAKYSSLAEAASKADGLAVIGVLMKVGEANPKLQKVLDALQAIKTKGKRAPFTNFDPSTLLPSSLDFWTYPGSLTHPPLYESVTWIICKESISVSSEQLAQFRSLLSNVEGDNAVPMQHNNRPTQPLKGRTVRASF

What is called Ki is a measure of affinity in units of concentration, obtained from inhibition or displacement. As to `COc1ccc(-c2cc(CN3C(=O)c4ccccc4S3(=O)=O)on2)cc1`, the Ki is above 10000 nM in series [1], above 10000 nM in series [2] and 22.1 nM in series [3]. Further, the Activity result in series [4] is “Toxic”; in series [5], “Non-Toxic”; in series [6], “Toxic”; in series [7] it was “Toxic”; in series [8], “Non-Toxic”. In series [9], the viability at up to 200 µM is below 50%. Moreover, the result in series [10], in series [11] and in series [12] was Active.

`O=C1c2ccccc2S(=O)(=O)N1Cc1cc(-c2ccccn2)no1`: the Ki is above 10000 nM in series [1], above 10000 nM in series [2] and 245 nM in series [3].

With `O=C1c2ccccc2S(=O)(=O)N1Cc1cc(-c2ccccc2)no1`, the Ki was above 10000 nM in [1], above 10000 nM in series [2] and 50.9 nM in series [3].

As for `O=C1c2ccccc2S(=O)(=O)N1CC1CC(c2ccc([N+](=O)[O-])cc2)=NO1` (configuration not stated), the Ki is above 10000 nM in series [1], above 10000 nM in series [2] and 235 nM in series [3].

As to `COc1ccccc1-c1cc(CN2C(=O)c3ccccc3S2(=O)=O)on1`, the Ki in series [1], in series [2] and in series [3] was above 10000 nM throughout.

`COc1cccc(-c2cc(CN3C(=O)c4ccccc4S3(=O)=O)on2)c1`: the Ki in series [1] was above 10000 nM; in [2], above 10000 nM; in series [3] it was 247 nM.

As for `O=C1c2ccccc2S(=O)(=O)N1C[C@H]1CC(c2cccs2)=NO1`, the figures for the Ki in [1], in [2] and in series [3] were 358 nM, above 10000 nM and 26.4 nM, respectively.

Regarding `O=C1c2ccccc2S(=O)(=O)N1C[C@@H]1CC(c2ccccc2)=NO1`, the Ki was above 10000 nM in series [1], above 10000 nM in [2], 29.3 nM in [3] and 36.5 nM in series [13].

For the molecule `O=C1c2ccccc2S(=O)(=O)N1Cc1cc(-c2ccc([N+](=O)[O-])cc2)no1`, the Ki in series [1] and in [2] was above 10000 nM in each case. The Activity result in series [14] and in series [15] was “Non-Toxic” throughout. In series [16], the result was inactive. Also, the outcome in [11] and in series [12] was Active.

As to `COc1ccc(C2=NOC(CN3C(=O)c4ccccc4S3(=O)=O)C2)cc1` (configuration not stated), the Ki in series [1] was above 10000 nM; in [3], 139 nM; in [13], 8.1 nM.

In the case of `COc1ccccc1C1=NOC(CN2C(=O)c3ccccc3S2(=O)=O)C1` (configuration not stated), the inhibition constant (Ki) is above 10000 nM in series [1], above 10000 nM in series [2], above 10000 nM in series [3] and 9.4 nM in series [13].

As for `COc1cccc(C2=NOC(CN3C(=O)c4ccccc4S3(=O)=O)C2)c1` (configuration not stated), the Ki in [1], in series [2] and in series [3] was above 10000 nM throughout.

As for `O=C1c2ccccc2S(=O)(=O)N1CC1CC(c2cccnc2)=NO1` (configuration not stated), the Ki in [1] was above 10000 nM; in [2], above 10000 nM; in [3], 274 nM.

For the molecule `O=C1c2ccccc2S(=O)(=O)N1CC1CC(c2ccccn2)=NO1` (configuration not stated), the Ki in [1] is above 10000 nM; in [2], above 10000 nM; in [3], 258 nM.

Consider `O=C1c2ccccc2S(=O)(=O)N1CC1CC(c2cccc([N+](=O)[O-])c2)=NO1` (configuration not stated), for which the Ki is above 10000 nM in [1], above 10000 nM in series [2] and 103 nM in series [3].

`O=C1c2ccccc2S(=O)(=O)N1Cc1cc(-c2cccc([N+](=O)[O-])c2)no1`: the Ki is above 10000 nM in series [1], above 10000 nM in [2] and 230 nM in series [3].

As for `O=C1c2ccccc2S(=O)(=O)N1Cc1cc(-c2cccs2)no1`, the Ki in series [1] was above 10000 nM; in series [2], above 10000 nM; in series [3], 7.5 nM.

Regarding `O=C1c2ccccc2S(=O)(=O)N1C[C@@H]1CC(c2cccs2)=NO1`, the Ki in [1] is 365 nM; in series [2] it was 13.1 nM; in series [3] it was 2.4 nM.

As to `O=C1c2ccccc2S(=O)(=O)N1C[C@H]1CC(c2ccccc2)=NO1`, the Ki in series [1] was above 10000 nM; in [2], above 10000 nM; in series [3], 30 nM; in series [13] it was 48.9 nM.

In general, IC50 refers to the concentration that inhibits the measured activity by half. For `COc1cccc2c1C(=O)c1c(O)c3c(c(O)c1C2=O)C[C@@](O)(C(=O)CO)C[C@@H]3O[C@H]1C[C@H](N)[C@H](O)[C@H](C)O1` [DOXORUBICIN], the IC50 in series [17] fell in the range of 5000 to 50000 nM.

Take `O=C1c2ccccc2S(=O)(=O)N1Cc1cc(-c2cccnc2)no1`: the Ki is above 10000 nM in [1], above 10000 nM in [2] and 86.2 nM in series [3].
